Results taken from ChEMBL document CHEMBL1133591, “Potent derivatives of glucagon-like peptide-1 with pharmacokinetic properties suitable for once daily administration” (J Med Chem, 2000).
Numbered stars: 1 amine (or outer) side, 2 acyl side, 3 side chain; on linkers, the order of the positions; unused ones are H or OH. Square brackets hold non-standard residues; d marks the D form. Side chains are listed from the residue outwards. Peptide text beside a SMILES is read from it. * marks the point of attachment. ξ: configuration not given here. ξγGlu = O=C(O)C(CCC(=O)[*:2])N[*:1]; Palmitoyl = CCCCCCCCCCCCCCCC(=O)*; X1 = CCCCCCCCCC(CCCCC(=O)*)C(=O)O; ξK = NCCCCC(N)C(=O)O

Tests used:
[1] = target: Glucagon-like peptide 1 receptor (Homo sapiens, UniProt P43220); assay: Potency measured using recombinant human GLP-1 receptor expressed in Baby Hamster Kidney (BHK)cells; format: cell-based
Glucagon-like peptide 1 receptor, sequence (P43220 whole entry): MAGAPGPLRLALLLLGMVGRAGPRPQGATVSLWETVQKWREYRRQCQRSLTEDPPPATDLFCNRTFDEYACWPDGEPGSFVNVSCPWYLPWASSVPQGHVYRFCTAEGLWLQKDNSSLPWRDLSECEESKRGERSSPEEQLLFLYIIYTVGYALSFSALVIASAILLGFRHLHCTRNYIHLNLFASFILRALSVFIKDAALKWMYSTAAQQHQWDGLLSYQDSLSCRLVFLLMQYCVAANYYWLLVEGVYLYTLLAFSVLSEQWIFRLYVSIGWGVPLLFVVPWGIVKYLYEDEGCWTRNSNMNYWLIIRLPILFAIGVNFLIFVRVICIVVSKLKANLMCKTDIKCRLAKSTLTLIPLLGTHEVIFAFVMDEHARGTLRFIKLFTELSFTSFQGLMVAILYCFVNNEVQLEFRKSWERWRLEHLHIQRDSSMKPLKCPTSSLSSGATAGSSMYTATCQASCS

[2] = Plasma half life was determined in pigs; format: ADME, organism-based, Sus scrofa; conditions: pig
In short: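 Landrace × Duroc × Yorkshire pigs, 25–50 kg, two per compound; single sc dose, 0.5 nmol/kg for analogues, 15 nmol/kg for GLP-1. Jugular catheter blood at 0–72 h, extra early samples for GLP-1; EDTA/aprotinin/bacitracin-stabilized plasma. Unextracted plasma assayed by N-terminal-specific GLP-1 radioimmunoassay against spiked pig-plasma calibrators; half-life calculated per pig, reported as mean ± SD.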

| EC50 [1] [nM] | half-life [2] [h] | SMILES |
| --- | --- | --- |
| 0.0301 | 20 | CCCCCCCCCCCCCCCC(=O)NC(CCC(=O)NCCCC[C@H](NC(=O)CNC(=O)[C@H](CCC(=O)O)NC(=O)[C@H](CC(C)C)NC(=O)[C@H](Cc1ccc(O)cc1)NC(=O)[C@H](CO)NC(=O)[C@H](CO)NC(=O)[C@@H](NC(=O)[C@H](CC(=O)O)NC(=O)[C@H](CO)NC(=O)[C@@H](NC(=O)[C@H](Cc1ccccc1)NC(=O)[C@@H](NC(=O)CNC(=O)[C@H](CCC(=O)O)NC(=O)[C@H](C)NC(=O)[C@@H](N)Cc1c[nH]cn1)[C@@H](C)O)[C@@H](C)O)C(C)C)C(=O)N[C@@H](C)C(=O)N[C@@H](C)C(=O)N[C@@H](CCCN=C(N)N)C(=O)N[C@@H](CCC(=O)O)C(=O)N[C@@H](Cc1ccccc1)C(=O)N[C@H](C(=O)N[C@@H](C)C(=O)N[C@@H](Cc1c[nH]c2ccccc12)C(=O)N[C@@H](CC(C)C)C(=O)N[C@H](C(=O)N[C@@H](CCCN=C(N)N)C(=O)NCC(=O)N[C@@H](CCCN=C(N)N)C(=O)NCC(=O)O)C(C)C)[C@@H](C)CC)C(=O)O (stereo partly drawn) (H-HAEGTFTSDVSSYLEGK([ξγGlu-Palmitoyl])AAREFIAWLVRGRG-OH) |
| 0.00789 | 13 | CCCCCCCCCC(CCCCC(=O)NCCCC[C@H](NC(=O)CNC(=O)[C@H](CCCN=C(N)N)NC(=O)[C@@H](NC(=O)[C@H](CC(C)C)NC(=O)[C@H](Cc1c[nH]c2ccccc12)NC(=O)[C@H](C)NC(=O)[C@@H](NC(=O)[C@H](Cc1ccccc1)NC(=O)[C@H](CCC(=O)O)NC(=O)[C@H](CCCN=C(N)N)NC(=O)[C@H](C)NC(=O)[C@H](C)NC(=O)[C@H](CCC(N)=O)NC(=O)CNC(=O)[C@H](CCC(=O)O)NC(=O)[C@H](CC(C)C)NC(=O)[C@H](Cc1ccc(O)cc1)NC(=O)[C@H](CO)NC(=O)[C@H](CO)NC(=O)[C@@H](NC(=O)[C@H](CC(=O)O)NC(=O)[C@H](CO)NC(=O)[C@@H](NC(=O)[C@H](Cc1ccccc1)NC(=O)[C@@H](NC(=O)CNC(=O)[C@H](CCC(=O)O)NC(=O)[C@H](C)NC(=O)[C@@H](N)Cc1c[nH]cn1)[C@@H](C)O)[C@@H](C)O)C(C)C)[C@@H](C)CC)C(C)C)C(=O)NCC(=O)O)C(=O)O (stereo partly drawn) (H-HAEGTFTSDVSSYLEGQAAREFIAWLVRGK(X1)G-OH) |
| 0.0364 | 12 | CCCCCCCCCCCCCCCC(=O)NC(CCC(=O)NCCCC[C@H](NC(=O)CNC(=O)[C@H](CCCN=C(N)N)NC(=O)[C@@H](NC(=O)[C@H](CC(C)C)NC(=O)[C@H](Cc1c[nH]c2ccccc12)NC(=O)[C@H](C)NC(=O)[C@@H](NC(=O)[C@H](Cc1ccccc1)NC(=O)[C@H](CCC(=O)O)NC(=O)[C@H](CCCN=C(N)N)NC(=O)[C@H](C)NC(=O)[C@H](C)NC(=O)[C@H](CCC(N)=O)NC(=O)CNC(=O)[C@H](CCC(=O)O)NC(=O)[C@H](CC(C)C)NC(=O)[C@H](Cc1ccc(O)cc1)NC(=O)[C@H](CO)NC(=O)[C@H](CO)NC(=O)[C@@H](NC(=O)[C@H](CC(=O)O)NC(=O)[C@H](CO)NC(=O)[C@@H](NC(=O)[C@H](Cc1ccccc1)NC(=O)[C@@H](NC(=O)CNC(=O)[C@H](CCC(=O)O)NC(=O)[C@H](C)NC(=O)[C@@H](N)Cc1c[nH]cn1)[C@@H](C)O)[C@@H](C)O)C(C)C)[C@@H](C)CC)C(C)C)C(=O)NCC(=O)O)C(=O)O (stereo partly drawn) (H-HAEGTFTSDVSSYLEGQAAREFIAWLVRGK([ξγGlu-Palmitoyl])G-OH) |
| 0.135 | 11 | CCCCCCCCCCCCCCCC(=O)NC(CCC(=O)NCCCCC(NC(=O)[C@H](CCC(=O)O)NC(=O)[C@H](CCCN=C(N)N)NC(=O)CNC(=O)[C@H](CCCN=C(N)N)NC(=O)[C@@H](NC(=O)[C@H](CC(C)C)NC(=O)[C@H](Cc1c[nH]c2ccccc12)NC(=O)[C@H](C)NC(=O)[C@@H](NC(=O)[C@H](Cc1ccccc1)NC(=O)[C@H](CCC(=O)O)NC(=O)[C@H](CCCN=C(N)N)NC(=O)[C@H](C)NC(=O)[C@H](C)NC(=O)[C@H](CCC(N)=O)NC(=O)CNC(=O)[C@H](CCC(=O)O)NC(=O)[C@H](CC(C)C)NC(=O)[C@H](Cc1ccc(O)cc1)NC(=O)[C@H](CO)NC(=O)[C@H](CO)NC(=O)[C@@H](NC(=O)[C@H](CC(=O)O)NC(=O)[C@H](CO)NC(=O)[C@@H](NC(=O)[C@H](Cc1ccccc1)NC(=O)[C@@H](NC(=O)CNC(=O)[C@H](CCC(=O)O)NC(=O)CNC(=O)[C@@H](N)Cc1c[nH]cn1)[C@@H](C)O)[C@@H](C)O)C(C)C)[C@@H](C)CC)C(C)C)C(=O)O)C(=O)O (stereo partly drawn) (H-HGEGTFTSDVSSYLEGQAAREFIAWLVRGRE[ξK]([ξγGlu-Palmitoyl])-OH) |
